Legend:
[1] = Aqueous solubility of compound; assay type: physicochemical
[2] = tested on: Staphylococcus aureus LAC; assay: Inhibition of CrtN in Staphylococcus aureus USA300 LAC assessed as H2O2-induced bacterial death by measuring survival rate at 1 uM preincubated for 24 hrs followed by H2O2 addition measured after 30 mins by serial dilution method (reference value: 24%)
[3] = tested on: Staphylococcus aureus subsp. aureus MW2; assay: Inhibition of CrtN in Staphylococcus aureus USA400 MW2 assessed as H2O2-induced bacterial death by measuring survival rate at 1 uM preincubated for 24 hrs followed by H2O2 addition measured after 30 mins by serial dilution method (reference value: 26.3%)
Staphylococcus aureus [4] = assay: Growth inhibition of Staphylococcus aureus Newman at 0.2 mM measured after overnight incubation; details: 200 µM
Staphylococcus aureus [5] = assay: Growth inhibition of Staphylococcus aureus USA300 LAC at 0.2 mM measured after overnight incubation; details: 200 µM
Staphylococcus aureus [6] = assay: Growth inhibition of Staphylococcus aureus USA400 MW2 at 0.2 mM measured after overnight incubation; details: 200 µM
Staphylococcus aureus [7] = assay: Growth inhibition of Staphylococcus aureus Mu50 at 0.2 mM measured after overnight incubation; details: 200 µM
[8] = tested on: Staphylococcus aureus LAC; assay: Inhibition of CrtN in Staphylococcus aureus USA300 LAC assessed as H2O2-induced bacterial death by measuring fold reduction in survival rate at 1 uM preincubated for 24 hrs followed by H2O2 addition measured after 30 mins by serial dilution method
Method in brief: (§1)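 Strain grown in TSB at 37 °C for 24 h with or without 1 μM compound, or with NAC. Cells washed in PBS and set at 4×10^6 CFU per 250 μL. H2O2 added to 1.5% final, then incubated 30 min at 37 °C with shaking at 250 rpm. Reaction quenched with 1000 U/mL catalase; survivors counted by serial dilution CFU on TSA/TSB.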

[9] = tested on: Staphylococcus aureus LAC; assay: Inhibition of CrtN in Staphylococcus aureus USA300 LAC assessed as bacterial death by measuring survival rate measured after 6 hrs by serial dilution method (reference value: 12%)
Method in brief: (§2)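 Overnight cultures in PBS (1×10^7 CFU/mL) mixed 1:9 with healthy-volunteer human whole blood (1×10^6 CFU/mL final). Held 6 h at 37 °C; surviving CFU counted by serial dilution plating on TSA/TSB.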

[10] = tested on: Staphylococcus aureus subsp. aureus MW2; assay: Inhibition of CrtN in Staphylococcus aureus USA400 MW2 assessed as H2O2-induced bacterial death by measuring fold reduction in survival rate at 1 uM preincubated for 24 hrs followed by H2O2 addition measured after 30 mins by serial dilution method; method in brief: as §1
[11] = tested on: Staphylococcus aureus subsp. aureus MW2; assay: Inhibition of CrtN in Staphylococcus aureus USA400 MW2 assessed as bacterial death by measuring survival rate measured after 6 hrs by serial dilution method (reference value: 20.67%); method in brief: as §2
[12] = AUC (0 to infinity) in Sprague-Dawley rat at 10 mg/kg, po after 24 hrs by LC/MS/MS analysis; assay type: ADME, organism-based; design: dose 10 mg/kg, time infinity, route oral; details: in vivo
Method in brief: (§3)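 Male SD rats (230-260 g), six in total; compound in 10% castor oil/water given once IV at 5 mg/kg or PO at 10 mg/kg. Blood sampled at various time points over 24 h, and drug concentration measured by LC-MS/MS.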

[13] = Cmax in Sprague-Dawley rat at 5 mg/kg, iv after 24 hrs by LC/MS/MS analysis; assay type: ADME, organism-based; design: dose 5 mg/kg, route intravenous; details: in vivo; method in brief: as §3
[14] = Mean residence time (0 to infinity) in Sprague-Dawley rat at 10 mg/kg, po after 24 hrs by LC/MS/MS analysis; assay type: ADME, organism-based; details: in vivo; method in brief: as §3
[15] = Oral bioavailability in Sprague-Dawley rat at 10 mg/kg after 24 hrs by LC/MS/MS analysis; assay type: ADME, organism-based; details: in vivo
Method in brief: (§4)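 Male SD rats (230-260 g), six in total across routes. Compound dissolved in 10% castor oil/water, given orally at 10 mg/kg, with an IV arm at 5 mg/kg for comparison. Blood sampled at various time points over 24 h. Blood concentrations measured by LC-MS/MS.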

[16] = Tmax in Sprague-Dawley rat at 10 mg/kg, po after 24 hrs by LC/MS/MS analysis; assay type: ADME, organism-based; details: in vivo; method in brief: as §4
[17] = Cmax in Sprague-Dawley rat at 10 mg/kg, po after 24 hrs by LC/MS/MS analysis; assay type: ADME, organism-based; design: dose 10 mg/kg, route oral; details: in vivo; method in brief: as §3
[18] = AUC (0 to t) in Sprague-Dawley rat at 5 mg/kg, iv after 24 hrs by LC/MS/MS analysis; assay type: ADME, organism-based; design: dose 5 mg/kg, time < 24 hr, route intravenous; details: in vivo; method in brief: as §3
[19] = Mean residence time (0 to t) in Sprague-Dawley rat at 5 mg/kg, iv after 24 hrs by LC/MS/MS analysis; assay type: ADME, organism-based; details: in vivo; method in brief: as §3
[20] = Mean residence time (0 to infinity) in Sprague-Dawley rat at 5 mg/kg, iv after 24 hrs by LC/MS/MS analysis; assay type: ADME, organism-based; details: in vivo; method in brief: as §3
[21] = Mean residence time (0 to t) in Sprague-Dawley rat at 10 mg/kg, po after 24 hrs by LC/MS/MS analysis; assay type: ADME, organism-based; details: in vivo; method in brief: as §3
[22] = AUC (0 to infinity) in Sprague-Dawley rat at 5 mg/kg, iv after 24 hrs by LC/MS/MS analysis; assay type: ADME, organism-based; design: dose 5 mg/kg, time infinity, route intravenous; details: in vivo; method in brief: as §3
[23] = Half life in Sprague-Dawley rat at 5 mg/kg, iv after 24 hrs by LC/MS/MS analysis; assay type: ADME, organism-based; details: in vivo; method in brief: as §3
[24] = Tmax in Sprague-Dawley rat at 5 mg/kg, iv after 24 hrs by LC/MS/MS analysis; assay type: ADME, organism-based; details: in vivo
Method in brief: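 Male SD rats (230-260 g), six in total across routes. Single intravenous dose of 5 mg/kg in 10% castor oil/water. Blood sampled at various time points over 24 h. Compound concentration in blood quantified by LC-MS/MS.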

[25] = Half life in Sprague-Dawley rat at 10 mg/kg, po after 24 hrs by LC/MS/MS analysis; assay type: ADME, organism-based; details: in vivo; method in brief: as §3
[26] = AUC (0 to t) in Sprague-Dawley rat at 10 mg/kg, po after 24 hrs by LC/MS/MS analysis; assay type: ADME, organism-based; design: dose 10 mg/kg, time < 24 hr, route oral; details: in vivo; method in brief: as §3

Structure (SMILES)	solubility [1] [µg/mL]	further results
CCOc1ccc(/C=C/CN(C)Cc2ccc3c(c2)OCCC3)cc1.Cl	10200	
CN(C/C=C/c1ccc(Cl)cc1)Cc1ccc2c(c1)CCCC2.Cl	1900	
CCOc1ccc(/C=C/CN(C)Cc2ccc3c(c2)CCO3)cc1.Cl	11600	
CC(O)C(=O)O.CN(C/C=C/C=C/c1ccc(-c2ccccc2)cc1)Cc1ccc2c(c1)OCCC2	6500	
CC(=O)N[C@@H](CS)C(=O)O		Survival [2]: 54.7%; Survival [3]: 57%
CN(C/C=C/c1ccc(-c2ccccc2)cc1)Cc1ccc2c(c1)CCO2.O=P(O)(O)O	16200	
CN(C/C=C/c1ccc(Br)cc1)Cc1ccc2c(c1)CCCC2.Cl	2000	
COc1ccc(/C=C/CN(C)Cc2ccc3c(c2)CCCCC3)cc1.Cl	1400 to 4100	
CC(O)C(=O)O.CN(C/C=C/c1ccc(-c2ccccc2)cc1)Cc1ccc2c(c1)CCO2	6200	
Br.CN(C/C=C/c1ccc(-c2ccccc2)cc1)Cc1ccc2c(c1)CCO2	2200	
CN(C/C=C/C=C/c1ccc(-c2ccccc2)cc1)Cc1ccc2c(c1)OCCC2.Cl	3800	growth inhibition (GI) (Staphylococcus aureus [4]): Non-Toxic; growth inhibition (GI) (Staphylococcus aureus [5]): Non-Toxic; growth inhibition (GI) (Staphylococcus aureus [6]): Non-Toxic; growth inhibition (GI) (Staphylococcus aureus [7]): Non-Toxic
CN(C/C=C/C=C/c1ccc(-c2ccccc2)cc1)Cc1ccc2c(c1)OCCC2		fold change (FC) [8]: 10; Survival [9]: 0.23%; fold change (FC) [10]: 10; Survival [11]: 0.53%
CN(C/C=C/C=C/c1ccc(-c2ccccc2)cc1)Cc1ccc2c(c1)OCCC2.O=S(=O)(O)O	1100	
CN(C/C=C/c1ccc(C(F)(F)F)cc1F)Cc1ccc2c(c1)OCCC2.Cl	15200	
CN(C/C=C/c1ccc(-c2ccccc2)cc1)Cc1ccc2c(c1)CCO2.O=C(O)CCC(=O)O	3300	
CC(=O)O.CN(C/C=C/C=C/c1ccc(-c2ccccc2)cc1)Cc1ccc2c(c1)OCCC2	4100	
CN(C/C=C/c1ccc(-c2ccccc2)cc1)Cc1ccc2c(c1)CCO2.O=C(O)/C=C\C(=O)O	1200	
CN(C/C=C/C=C/c1ccc(-c2ccccc2)cc1)Cc1ccc2c(c1)OCCC2.O=C(O)CCC(=O)O	2300	
CN(C/C=C/C=C/c1ccc(-c2ccccc2)cc1)Cc1ccc2c(c1)OCCC2.O=C(O)/C=C\C(=O)O	1300	
CN(C/C=C/c1ccc(-c2ccccc2)cc1)Cc1ccc2c(c1)CCO2.Cl	4400	AUC(0-inf) [12]: 177 ng·h/mL; Cmax [13]: 2040 ng/mL; MRT inf [14]: 3.28 h; bioavailability [15]: 6.5%; Tmax [16]: 2 h; growth inhibition (GI) (Staphylococcus aureus [4]): Non-Toxic; Cmax [17]: 41.8 ng/mL; AUC(0-t) at 24 h [18]: 1330 ng·h/mL; MRT last at 24 h [19]: 0.9 h; MRT inf [20]: 1.13 h; MRT last at 24 h [21]: 2.61 h; AUC(0-inf) [22]: 1360 ng·h/mL; growth inhibition (GI) (Staphylococcus aureus [5]): Non-Toxic; growth inhibition (GI) (Staphylococcus aureus [6]): Non-Toxic; half-life [23]: 2.27 h; Tmax [24]: 4.98 min; growth inhibition (GI) (Staphylococcus aureus [7]): Non-Toxic; half-life [25]: 1.7 h; AUC(0-t) at 24 h [26]: 156 ng·h/mL
CN(C/C=C/c1ccc(Br)cc1)Cc1ccc2c(c1)CCCCC2.Cl	600	

Structure (SMILES)	solubility [1] [µg/mL]	further results
CN(C/C=C/C=C/c1ccc(-c2ccccc2)cc1)Cc1ccc2c(c1)OCCC2.O=C(O)CC(O)(CC(=O)O)C(=O)O	1600	
CN(C/C=C/c1ccc(-c2ccccc2)cc1)Cc1ccc2c(c1)CCO2		fold change (FC) [8]: 10; Survival [9]: 0.12%; fold change (FC) [10]: 10; Survival [11]: 0.2%
Br.CN(C/C=C/C=C/c1ccc(-c2ccccc2)cc1)Cc1ccc2c(c1)OCCC2	2800	
CN(C/C=C/c1ccc(-c2ccccc2)cc1)Cc1ccc2c(c1)CCO2.O=C(O)C(O)C(O)C(=O)O	5700	
CN(C/C=C/c1ccc(-c2ccccc2)cc1)Cc1ccc2c(c1)CCO2.O=S(=O)(O)O	1800	
CN(C/C=C/c1ccc(C(F)(F)F)cc1)Cc1ccc2c(c1)OCCC2.Cl	13200	
CN(C/C=C/c1ccc(C(F)(F)F)cc1)Cc1ccc2c(c1)CCO2.Cl	14600	
COc1ccc(/C=C/CN(C)Cc2ccc3c(c2)CCCC3)cc1.Cl	900	
CN(C/C=C/C=C/c1ccc(-c2ccccc2)cc1)Cc1ccc2c(c1)OCCC2.O=P(O)(O)O	12900	
CN(C/C=C/c1ccc(C(F)(F)F)cc1F)Cc1ccc2c(c1)CCO2.Cl	16300	
CN(C/C=C/C=C/c1ccc(-c2ccccc2)cc1)Cc1ccc2c(c1)OCCC2.O=C(O)C(F)(F)F	1700	
CN(C/C=C/c1ccc(-c2ccccc2)cc1)Cc1ccc2c(c1)CCO2.O=C(O)C(F)(F)F	1500	
CN(C/C=C/c1ccc(Cl)cc1)Cc1ccc2c(c1)OCCC2.Cl	11500	
CC(=O)O.CN(C/C=C/c1ccc(-c2ccccc2)cc1)Cc1ccc2c(c1)CCO2	4700	
CN(C/C=C/c1ccc(C(F)(F)F)cc1)Cc1ccc2c(c1)CCCC2.Cl	700	
CN(C/C=C/c1ccc(-c2ccccc2)cc1)Cc1ccc2c(c1)CCO2.O=C(O)CC(O)(CC(=O)O)C(=O)O	2300	
CN(C/C=C/c1ccc(Cl)cc1)Cc1ccc2c(c1)CCCCC2.Cl	1200	
CN(C/C=C/c1ccc(C(F)(F)F)cc1)Cc1ccc2c(c1)CCCCC2.Cl	2600	
CN(C/C=C/C=C/c1ccc(-c2ccccc2)cc1)Cc1ccc2c(c1)OCCC2.O=C(O)C(O)C(O)C(=O)O	4600	
CN(C/C=C/c1ccc(C(F)F)cc1)Cc1ccc2c(c1)OCCC2.Cl	16300	

From ChEMBL document CHEMBL4017515 (J Med Chem, 2017)
